# Assay outcomes as filed in PubChem.
# ERAP1 inh = human ERAP1 aminopeptidase inhibitors, primary screen, biochemical, single point, plate reader. AID 652197, 2013. recombinant ERAP1, Leu-AMC fluorescence, 60 min. inhibition, % at 10.7 µM. Endoplasmic reticulum aminopeptidase 1 (Homo sapiens), Q9NZ08. actives 0.15% (n = 340,000);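 active = mean replicate inhibition of at least 30%, or all replicates individually reaching that 30% level; inactive = mean below 30% and not every replicate reaching it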;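 note: 0% = neutral control wells and 100% = L-leucinethiol positive control wells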
# SIRT5 block = SIRT5 desuccinylase inhibitors, primary screen, biochemical, fluorescence imaging, single point, set 5; Purified SirT5, succinyl-peptide AMC, trypsin-coupled fluorescence; inhibition, % at 15 µM; actives 1.1% (n = 330,000); in the data active = inhibition above about 15%; inconclusive = no clear call, values can overlap the other calls
# Target sequence (Q9NXA8 whole entry, looked up): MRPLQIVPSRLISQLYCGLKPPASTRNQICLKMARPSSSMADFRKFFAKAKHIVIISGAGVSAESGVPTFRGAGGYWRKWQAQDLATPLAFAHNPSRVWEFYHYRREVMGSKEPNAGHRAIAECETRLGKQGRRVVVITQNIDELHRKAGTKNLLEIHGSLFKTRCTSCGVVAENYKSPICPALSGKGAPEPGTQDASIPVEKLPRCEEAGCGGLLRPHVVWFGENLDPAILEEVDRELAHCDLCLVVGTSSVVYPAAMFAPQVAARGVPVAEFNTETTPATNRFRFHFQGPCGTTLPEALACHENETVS
# DENV2 CPE = inhibitors of DENV2 cytopathic effect, primary screen, cell-based, plate reader, single concentration. actives 1.7% (n = 350,000). DENV2-infected cells, cytopathic effect rescue. CPE inhibition, % at 9.99 µM; in the data active = CPE inhibition above about 20%, passing the limit was not always enough; inconclusive = no clear call, values can overlap the other calls; tested in BHK-21 cells;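 note: 0% = median of neutral control wells and 100% = median of positive control wells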
# PglD DTNB = C. jejuni PglD acetyltransferase inhibitors, primary screen, biochemical, DTNB colorimetric, single point | inhibition, % at 12.5 µM | AID 602405, 2012 | UDP-N-acetylbacillosamine N-acetyltransferase PglD (Campylobacter jejuni) | purified PglD enzyme, DTNB colorimetric CoA detection | actives 0.098% (n = 360,000); in the data active = inhibition above about 16%, passing the limit was not always enough; inconclusive = no clear call, values can overlap the other calls
# E-sel inducer = E-selectin induction in HUVECs, primary screen, imaging, HUVEC, immunofluorescence imaging, single point. normalized: neutral wells 0, TNF-alpha wells 100. activation, % at 7.58 µM. actives 0.37% (n = 260,000);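 active = mean E-selectin-positive cell signal at least 10% of the positive control, reached in at least 60% of replicates, without over 20% cell loss; inconclusive = no rule given, readout overlaps actives, possibly toxicity-flagged; inactive = the rest, including those meeting only one limit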
#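 Assay system: HUVEC, human umbilical vein endothelial cells / Amount: 3,000 HUVEC/well / Controls: TNF-alpha positive control, DMSO neutral control / Compound dosing: single concentration / Medium: EGM-2 over gelatin coat / Evaluation: percent E-selectin-positive cells / Signal: immunofluorescence imaging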
# PglD inh SP = PglD acetyltransferase inhibitors, confirmation, biochemical, DTNB absorbance, single point, cherry-picked samples. shares compounds with PglD DTNB. Purified C. jejuni PglD, DTNB absorbance 412 nm. inhibition, % at 20 µM. 320 tested, under 10 active. AID 743156, 2013;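 active = mean inhibition across replicates of at least 20% with every single replicate also at 20% or more; inconclusive = mean inhibition at least 20% but some replicate falls below 20%; inactive = mean inhibition under 20% and not all replicates reach it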;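 note: initial rate of CoA release by acetyl transfer from AcCoA to the UDP-4-amino sugar; 0% = median of neutral control wells and 100% = median of positive control wells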
# An asterisk follows results filed as active; ? = inconclusive; . = no result shown. Rows were chosen to be rich in hits. Some 2.5% of all compounds tested hit in one or more screens of this group.
SMILES,ERAP1 inh,SIRT5 block,DENV2 CPE,PglD DTNB,E-sel inducer,PglD inh SP
CCSC1=NCN(CCCC(=O)O)CN1,.,.,.,20.3*,0.0,-2.1
O=C(NCC[C@H]1CC[C@@H](NS(=O)(=O)c2cccc(F)c2)[C@H](CO)O1)C1CCOCC1,0.4,-2.2,5.8,-0.1,-0.4,.
N/C(=N\OC(=O)c1cccc(Br)c1)c1ccccn1,-0.3,-4.7,-7.3,-0.1,-0.6,.
Cc1nn(Cc2ccccc2)c(Cl)c1/C=N/NC(=O)c1cccnc1,-1.2,-2.6,.,24.7*,-0.1,-2.6
CNC[C@@H]1Oc2c(NC(=O)Nc3ccc(F)cc3)cccc2C(=O)N([C@@H](C)CO)C[C@H]1C,-8.4,1.3,-4.8,2.8,-2.5,.
COc1cc(C=C2NC(=O)NC2=O)ccc1O,1.2,.,-1.6,.,0.0,.
COC(=O)c1ccc(C2C(Oc3ccc(OC)cc3)C(=O)N2CCc2ccc(OC)c(OC)c2)cc1 (stereo not drawn),.,.,.,34.6*,1.9,-11.9
COc1ccc(-c2cc(NC(C)=O)c3ncc(-c4ccc(OC)c(OC)c4)n3c2)c(OC)c1,1.0,12.8,-4.7,31.7*,-0.2,0.5
CCNCCNC(=O)c1c(O)c2cccc3c2n(c1=O)CCC3,.,.,.,22.1*,.,-15.6
CCN(CC(=O)Nc1c(F)cccc1F)C(=O)C1CCCN(C(=O)c2ccc(Cl)cc2)C1 (stereo not drawn),2.8,2.9,?,0.8,.,.
C[C@H]1CN([C@@H](C)CO)C(=O)c2cc(C3=CCCCC3)cnc2O[C@@H]1CN(C)C(=O)c1ccccn1,0.7,-1.3,-0.2,-1.8,-0.4,.
Cc1ccc(S(=O)(=O)Nc2ccc3c(c2)C(=O)N([C@H](C)CO)C[C@@H](C)[C@H](CN(C)CC2CCCCC2)O3)cc1,-0.3,4.9,12.7,-3.7,1.2,.
COc1ccc(S(=O)(=O)N2CCCc3nc(C)c(C)cc32)cc1,-3.4,.,-6.5,.,-0.3,.
COc1ccc(N2CCN(CCC(O)c3ccc4ccccc4c3)CC2)cc1 (stereo not drawn),-2.0,-3.4,11.1,28.6*,0.0,0.9
CO[C@H]1CN(C)C(=O)c2cc(NC(=O)C3CCC3)ccc2OC[C@H](C)N(Cc2ccncc2)C[C@H]1C,2.3,-4.5,-9.0,0.5,0.2,.
COc1cc(C2Nc3ccccc3C(=O)N2NS(C)(=O)=O)c([N+](=O)[O-])cc1OC (stereo not drawn),1.3,-0.8,-2.4,2.7,0.0,.
CC(=O)Nc1sc2c(c1CN1CCN(C)CC1)CCCC2,.,.,.,58.9*,.,0.9
Cc1ccc(S(=O)(=O)N[C@H]2CC[C@H](CCNC(=O)CN3CCOCC3)O[C@@H]2CO)cc1,0.0,-0.5,3.9,1.9,-0.2,.
CCn1cc(/C=N\NC(=O)c2ccc3c(c2)c(C)c(C)n3Cc2ccccc2)c(C)n1,.,.,.,31.8*,.,-5.4
O=C1OCCC1Sc1nnc(-c2ccc(Br)cc2)o1 (stereo not drawn),.,.,.,34.1*,.,-2.8
c1ccc(CNCCN2CCNCC2)nc1,.,.,.,30.3*,.,-50.0
COc1ccc(CC(=O)NC(=S)NNC(=O)COc2c(C)cccc2C)cc1,.,.,.,23.0*,0.3,-4.3
CCOc1cc(C2NC(=O)NC(c3ccccc3)=C2C(C)=O)ccc1OC(C)=O (stereo not drawn),-1.1,-1.0,5.5,23.3*,0.0,-4.2
CC1CCC2(CC1)NC(=O)N(CC(=O)NCc1ccc(Cl)cc1)C2=O (stereo not drawn),1.4,.,-2.7,20.9*,0.1,1.4
CCOCC(=O)Nc1ccccc1C(=O)OCC,.,.,.,-7.1,.,.
SMILES,ERAP1 inh,SIRT5 block,DENV2 CPE,PglD DTNB,E-sel inducer,PglD inh SP
O=C1CSC(c2cccnc2)N1Cc1cccnc1 (stereo not drawn),4.7,-3.8,-0.9,23.1*,1.1,10.5
CCOC(=O)C1CCN(S(=O)(=O)c2ccc3c(c2)CC(=O)N3C)CC1,100.7*,-3.8,-4.2,41.1*,.,5.2
Cc1cc(C)cc(OCC(=O)OCC(=O)NC2CCCCCC2)c1,-4.2,-2.4,1.5,-0.7,.,.
C[C@H](CO)N1C[C@H](C)[C@H](CN(C)C(=O)NC2CCCC2)Oc2cc(C#Cc3ccc(F)cc3)ccc2S1(=O)=O,-2.6,2.5,-24.6,-0.5,1.2,.
Cc1ccc(CCC(=O)Nc2ccc(N(C)C)cc2)o1,4.0,-1.7,0.4,82.8*,.,-2.7
COc1cc(NC(=S)NC(=O)c2ccc(C)cc2C)ccc1NC(=O)c1cccs1,.,.,.,-6.7,.,.
